Measured values taken from ChEMBL document CHEMBL1140861, “Short antisense oligonucleotides with novel 2'-4' conformationaly restricted nucleoside analogues show improved potency without increased toxicity in animals” (J Med Chem, 2009).
Active and inactive are the calls of the source. The rule behind the calls is not given here.

Key:
[1] = test system: Mus musculus; test: Reduction of PTEN mRNA level in BALB/c mouse liver at 60 mg/kg, ip after 72 hrs; assay type: functional, organism-based; set-up: dose 60 mg/kg
[2] = test system: Mus musculus; test: Reduction of PTEN mRNA level in BALB/c mouse liver at 37 mg/kg, ip after 72 hrs; assay type: functional, organism-based; set-up: dose 37 mg/kg
[3] = test system: Mus musculus; test: Hepatotoxicity in BALB/c mouse assessed as increase in liver ALT level at 35 mg/kg, ip after 72 hrs; assay type: toxicity, organism-based; set-up: dose 35 mg/kg, route intraperitoneal; conditions: in vivo
How it was run: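 Single ip injection of 35 mg/kg ASO into male Balb/c mice, 6 weeks old, n = 4 per group, saline control; sacrificed 72 h after dosing and ALT recorded; ANOVA with Tukey's post hoc test.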

[4] = test system: Mus musculus; test: Hepatotoxicity in BALB/c mouse assessed as increase in liver ALT level at 35 mg/kg, ip after 72 hrs; conditions: in vivo
[5] = test system: Mus musculus; test: as above; conditions: in vivo; remark: listed apart in the source

## Cc1cn([C@@H]2O[C@@]3(COP(O)(=S)O[C@@H]4[C@@H](OP(O)(=S)OC[C@H]5O[C@@H](n6cc(C)c(=O)[nH]c6=O)[C@H](O)[C@@H]5OP(O)(=S)OC[C@H]5O[C@@H](n6cnc7c(=O)[nH]c(N)nc76)[C@H](O)[C@@H]5OP(O)(=S)OC[C@H]5O[C@@H](n6cnc7c(=O)[nH]c(N)nc76)[C@H](O)[C@@H]5OP(O)(=S)OC[C@H]5O[C@@H](n6ccc(N)nc6=O)[C@H](O)[C@@H]5OP(O)(=S)OC[C@H]5O[C@@H](n6cc(C)c(=O)[nH]c6=O)[C@H](O)[C@@H]5OP(O)(=S)OC[C@H]5O[C@@H](n6cnc7c(=O)[nH]c(N)nc76)[C@H](O)[C@@H]5OP(O)(=S)OC[C@H]5O[C@@H](n6ccc(N)nc6=O)[C@H](O)[C@@H]5OP(O)(=S)OC[C@H]5O[C@@H](n6cnc7c(N)ncnc76)[C@H](O)[C@@H]5OP(O)(=S)OC[C@H]5O[C@@H](n6cnc7c(=O)[nH]c(N)nc76)[C@H](O)[C@@H]5OP(O)(=S)OC[C@@]56CO[C@@H]([C@H](n7cc(C)c(N)nc7=O)O5)[C@@H]6OP(O)(=S)OC[C@@]56CO[C@@H]([C@H](n7cc(C)c(=O)[nH]c7=O)O5)[C@@H]6O)O[C@@H](n5cnc6c(N)ncnc65)[C@@H]4O)CO[C@@H]2[C@@H]3OP(O)(=S)OC[C@@]23CO[C@@H]([C@H](n4cc(C)c(=O)[nH]c4=O)O2)[C@@H]3O)c(=O)nc1N (stereo not given in full)
[1]
  Activity: Active
[2]
  Activity: Active
[3]
  Activity: Toxic
[4]
  Activity: Toxic
[5]
  Activity: Toxic
